Bioassay records as filed in PubChem.
MsrA inh – inhibitors of bovine MsrA; purified bovine MsrA, absorbance read-out; inhibition, % at 15.5 µM; 360,000 tested, 0.75% active; AID 651718; in the data active = inhibition above about 4.5%;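 note: 0% = vehicle wells with enzyme and 100% = reference inhibitor wells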
NR2E3 ag-1 – human photoreceptor-specific nuclear receptor agonism | Q9Y5X4 | CHO-S Gal4-NCOR/VP16-NR2E3 two-hybrid, luciferase | inhibition of corepressor binding, % at 3.98 µM | 360,000 tested, 0.35% active | AID 602229;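 active = inhibition above the mean of all tested compounds plus 3 SD, cut at about 70% in these data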;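 note: 0% = DMSO with NR2E3 transfected cells and 100% = cells lacking NR2E3 construct; higher means lower luciferase signal from less NR2E3 corepressor binding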
NadD inh – blocks S. aureus nicotinate mononucleotide adenylyltransferase | inhibition, % at 20 µM | AID 602399 | 360,000 tested, 0.78% active | purified NadD enzyme, colorimetric absorbance read-out; in the data active = inhibition above about 26%
NR2E3 ag-2 – NR2E3 (human) agonism; Q9Y5X4; GST-NR2E3/biotin-RetCOR TR-FRET, 1536-well; inhibition of corepressor binding, % at 4.78 µM; 320,000 tested, 0.12% active; AID 2300;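 active = percent inhibition above the cutoff of mean plus 3 SD of all tested compounds, set per screening campaign, cut at about 20% in these data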;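 note: 0% = DMSO wells and 100% = biotin wells as full block of FRET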
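System: GST-NR2E3 and biotin-RetCOR proteins; probe or stimulus: 7 nM biotin-RetCOR; doses: compound at 4.8 µM, single dose; schedule: Compound–protein incubation for 5 h at 4 °C; detection: time-resolved FRET; read-out: percent inhibition; controls: biotin wells as high control, 0.6% DMSO wells as low control; format: 1536-well plates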
bovine MsrA act – bovine methionine sulfoxide reductase A activation | purified bovine MsrA, absorbance read-out | activation, % at 10.6 µM | AID 602163 | 360,000 tested, 0.3% active; in the data active = activation above about 7.5%;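 note: 0% = vehicle and 100% = reference activator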
GalR3 antagonist – blocks the human galanin receptor 3; O60755; HEK293 GalR3-CNG cAMP membrane potential fluorescence; galR3 body fused to GalR1 C-terminus; inhibition, % at 3 µM; 360,000 tested, 0.44% active;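 active = inhibition above the screen-wide average plus 3 SD, cut at about 13% in these data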;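 note: forskolin and galanin both at EC90 stimulate the cells; cAMP rise reported by CNG channel membrane potential dye signal; 0% = forskolin plus galanin with DMSO and 100% = forskolin alone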
Target sequence (O60755 1-299 limits assumed): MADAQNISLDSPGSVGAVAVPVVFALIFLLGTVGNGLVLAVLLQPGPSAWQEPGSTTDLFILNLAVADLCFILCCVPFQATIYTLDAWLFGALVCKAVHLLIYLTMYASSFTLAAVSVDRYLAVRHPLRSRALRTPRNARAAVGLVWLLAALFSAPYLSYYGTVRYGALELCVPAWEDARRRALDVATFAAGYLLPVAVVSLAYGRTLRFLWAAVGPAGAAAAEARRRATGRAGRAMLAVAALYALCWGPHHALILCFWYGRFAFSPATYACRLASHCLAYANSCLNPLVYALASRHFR
NR2E3 ag conf – confirmation of human NR2E3 agonists; inhibition, % at 3.98 µM; CHO-S mammalian two-hybrid NR2E3-NCOR, luciferase luminescence; shares compounds with NR2E3 ag-1; AID 624378; 2,300 tested, 51% active;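 active = average inhibition above a cutoff equal to the mean inhibition of all tested compounds plus one SD, cut at about 70% in these data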;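 note: 0% = DMSO in NR2E3 cells and 100% = DMSO in cells lacking NR2E3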
GAL4-VP16 luc – reduces GAL4-VP16 reporter signal in NR2E3 counterscreen. shares compounds with NR2E3 ag-1. CHO-S GAL4-VP16 luciferase reporter, luminescence. inhibition, % at 3.98 µM. 2,300 tested, 29% active. AID 624379;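 active = mean inhibition above a cutoff equal to the average over all tested compounds plus one standard deviation, cut at about 70% in these data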;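 note: luciferase from a UAS reporter driven by GAL4-VP16 transactivation; 0% = DMSO with VP16-transfected cells and 100% = DMSO with cells lacking VP16; higher means less reporter light so more repression of VP16 activity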
Starred values were filed as active, the others as inactive. Rows were chosen to be rich in hits. Some 2.5% of all compounds tested hit in one or more screens of this group.

`O=C(O)c1cccc(Cn2c(Cl)c(/C=N/NC(=O)c3cccc(O)c3)sc2=O)c1` gave MsrA inh 4, NR2E3 ag-1 -4, NadD inh -4, NR2E3 ag-2 2, bovine MsrA act -11 and GalR3 antagonist -2.
COCCn1c(-c2ccc(OC)cc2)nc2ccccc21 was read as MsrA inh 0, NR2E3 ag-1 -10, NadD inh -2, NR2E3 ag-2 -4, bovine MsrA act -1 and GalR3 antagonist -4.
Screening N#C/C(=N\Nc1cccc(C(F)(F)F)c1)C(=O)c1ccsc1 returned MsrA inh 1, NR2E3 ag-1 80*, NadD inh -3, NR2E3 ag-2 -2, bovine MsrA act -2, GalR3 antagonist -3, NR2E3 ag conf 98* and GAL4-VP16 luc 59.
For CN(C)c1ccc(/C=C2\CCC/C(=C\c3ccccc3)C2=O)cc1 the results were MsrA inh 1, NR2E3 ag-1 -46, NadD inh 1, NR2E3 ag-2 -3, bovine MsrA act -4 and GalR3 antagonist 2.
For Cc1ccc(Nc2c(-c3ccccn3)nc3ccc(C)cn23)cc1 the results were MsrA inh 1, NR2E3 ag-1 56, NadD inh 6, NR2E3 ag-2 -2, bovine MsrA act -1, GalR3 antagonist -3, NR2E3 ag conf 97* and GAL4-VP16 luc 61.
Screening Cn1c2c(c(=O)n(C)c1=O)C(C(F)(F)F)(C(F)(F)F)N=C(c1ccc(Cl)cc1)N2 returned NR2E3 ag-1 98*, NadD inh 4, NR2E3 ag-2 1, bovine MsrA act -6, NR2E3 ag conf 99* and GAL4-VP16 luc 90*.
For COc1cccc(NC(=O)CSc2nnc(Cc3cccn3C)n2-c2ccc(F)cc2)c1 the results were MsrA inh 1, NR2E3 ag-1 -7, NadD inh -2, NR2E3 ag-2 3, bovine MsrA act -1 and GalR3 antagonist 0.
Screening CCCCCn1ccc(=N)cc1 returned MsrA inh 0, NR2E3 ag-1 -43, NadD inh -1, NR2E3 ag-2 2, bovine MsrA act -8 and GalR3 antagonist 9.
O=C(N/N=C/c1ccc(N2CCOCC2)cc1)c1ccccn1 was read as MsrA inh 2, NR2E3 ag-1 -104, NadD inh -5, NR2E3 ag-2 1, bovine MsrA act -4 and GalR3 antagonist -4.
For COCCn1c(C)cc(C(=O)COC(=O)c2ccccc2Br)c1C the results were MsrA inh 1, NR2E3 ag-1 79*, NadD inh 0, NR2E3 ag-2 0, bovine MsrA act -4, GalR3 antagonist 6, NR2E3 ag conf 26 and GAL4-VP16 luc 35.
`N#Cc1cc2c(nc1SCC(=O)N1CCOCC1)CCCCC2` gave MsrA inh 0, NR2E3 ag-1 73*, NadD inh 8, NR2E3 ag-2 5, bovine MsrA act -2, GalR3 antagonist 0, NR2E3 ag conf 29 and GAL4-VP16 luc 0.
`O=C(CSCc1c(Cl)cccc1Cl)Nc1nccs1` gave MsrA inh 2, NR2E3 ag-1 -19, NadD inh 0, NR2E3 ag-2 3, bovine MsrA act -1 and GalR3 antagonist -4.
`Cc1cc(Nc2ccccc2)nn1C(=O)c1ccc([N+](=O)[O-])cc1` gave MsrA inh 0, NR2E3 ag-1 -10, NadD inh -3, NR2E3 ag-2 -5, bovine MsrA act -1 and GalR3 antagonist -3.
Screening CC1CN(C(=O)c2ccn(C)n2)CC(C)O1 (stereo unspecified) returned MsrA inh -1, NR2E3 ag-1 5, NadD inh -4, NR2E3 ag-2 -1, bovine MsrA act -6 and GalR3 antagonist 1.
For CC(=NNC(=S)N1CCCCC1)c1ccccn1 the results were MsrA inh 0, NR2E3 ag-1 85*, NadD inh -1, bovine MsrA act -8, GalR3 antagonist 5, NR2E3 ag conf 58 and GAL4-VP16 luc 32.
CC1=C(O)c2ccccc2C(=O)C1=O was read as MsrA inh 2, NR2E3 ag-1 53, NadD inh 9, bovine MsrA act 0, GalR3 antagonist -6, NR2E3 ag conf 85* and GAL4-VP16 luc 49.
For CC1(C)Cc2c(cnn2-c2ccc(F)cc2)C(NC(=O)c2ccoc2)C1 (stereo unspecified) the results were MsrA inh -2, NR2E3 ag-1 -6, NadD inh -2, NR2E3 ag-2 -1, bovine MsrA act -13 and GalR3 antagonist -7.
`COc1cccc(N=c2oc3ccc(OC)cc3cc2-c2nc3ccccc3[nH]2)c1` gave MsrA inh 2, NR2E3 ag-1 -168, NadD inh 0, NR2E3 ag-2 -1, bovine MsrA act -1 and GalR3 antagonist -6.
For Oc1[nH]c2ccc(Br)cc2c1N=NC(=S)N1CCOCC1 the results were MsrA inh 3, NR2E3 ag-1 98*, NadD inh 11, NR2E3 ag-2 1, bovine MsrA act -9, GalR3 antagonist 13*, NR2E3 ag conf 90* and GAL4-VP16 luc 44.
Screening O=C(NC(NNc1ccc([N+](=O)[O-])cc1)(C(F)(F)F)C(F)(F)F)c1ccc(Cl)cc1 returned MsrA inh 3, NR2E3 ag-1 48, NadD inh -5, NR2E3 ag-2 4, bovine MsrA act -2, GalR3 antagonist -4, NR2E3 ag conf 80* and GAL4-VP16 luc 85*.
Screening COC(=O)c1ccc(N2C(c3cc(OC)cc(OC)c3)=Cc3ccc(-c4ccc(C(N)=O)cc4)cc3C2CC(=O)C2CC2)cc1 (stereo unspecified) returned MsrA inh 4, NR2E3 ag-1 -22, NadD inh 24, bovine MsrA act -13 and GalR3 antagonist -3.
CC(=O)Nc1ccc(Sc2ccc([N+](=O)[O-])o2)cc1 was read as MsrA inh 1, NR2E3 ag-1 72*, NadD inh 3, bovine MsrA act -2, GalR3 antagonist 1, NR2E3 ag conf 93* and GAL4-VP16 luc 4.
Screening Cc1ccc(-n2nc3c(=O)n(C(C)C(=O)NCCCc4ccccc4)nc(C)c3c2C)cc1 (stereo unspecified) returned MsrA inh 0, NR2E3 ag-1 51, NadD inh 6, NR2E3 ag-2 -3, bovine MsrA act -5, GalR3 antagonist -9, NR2E3 ag conf 19 and GAL4-VP16 luc 38.
